# Laboratory results published in ChEMBL document CHEMBL1156747, “N3-arylmalonamides: a new series of thieno[3,2-b]pyridine based inhibitors of c-Met and VEGFR2 tyrosine kinases” (Bioorg Med Chem Lett, 2009).
# Active and inactive are the calls of the source. The rule behind the calls is not given here.
# Assays:
# [1] = biological target: T1, Hepatocyte growth factor receptor (Homo sapiens, UniProt P08581); experiment: Inhibition of GST-fused recombinant C-met expressed in baculovirus infected high five cells after 30 mins by DELFIA assay
# Method in brief: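 GST-fused catalytic domains from baculovirus-infected cells, High Five for c-Met (MOI 1) and Sf9 for VEGFR2 (MOI 0.1). DELFIA on immobilized poly(Glu4,Tyr). Enzyme 25 nM (c-Met) or 5 nM (VEGFR2), pre-incubated 4 min on ice with inhibitor and Mg-ATP. Reaction at 30 °C, 30 min (c-Met) or 10 min (VEGFR2), stopped with EDTA. Europium anti-phosphotyrosine read by time-resolved fluorescence. Seven concentrations in triplicate; IC50 from four-parameter fit.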
# Target sequence in this assay (P08581 whole entry, the tested form may be a part): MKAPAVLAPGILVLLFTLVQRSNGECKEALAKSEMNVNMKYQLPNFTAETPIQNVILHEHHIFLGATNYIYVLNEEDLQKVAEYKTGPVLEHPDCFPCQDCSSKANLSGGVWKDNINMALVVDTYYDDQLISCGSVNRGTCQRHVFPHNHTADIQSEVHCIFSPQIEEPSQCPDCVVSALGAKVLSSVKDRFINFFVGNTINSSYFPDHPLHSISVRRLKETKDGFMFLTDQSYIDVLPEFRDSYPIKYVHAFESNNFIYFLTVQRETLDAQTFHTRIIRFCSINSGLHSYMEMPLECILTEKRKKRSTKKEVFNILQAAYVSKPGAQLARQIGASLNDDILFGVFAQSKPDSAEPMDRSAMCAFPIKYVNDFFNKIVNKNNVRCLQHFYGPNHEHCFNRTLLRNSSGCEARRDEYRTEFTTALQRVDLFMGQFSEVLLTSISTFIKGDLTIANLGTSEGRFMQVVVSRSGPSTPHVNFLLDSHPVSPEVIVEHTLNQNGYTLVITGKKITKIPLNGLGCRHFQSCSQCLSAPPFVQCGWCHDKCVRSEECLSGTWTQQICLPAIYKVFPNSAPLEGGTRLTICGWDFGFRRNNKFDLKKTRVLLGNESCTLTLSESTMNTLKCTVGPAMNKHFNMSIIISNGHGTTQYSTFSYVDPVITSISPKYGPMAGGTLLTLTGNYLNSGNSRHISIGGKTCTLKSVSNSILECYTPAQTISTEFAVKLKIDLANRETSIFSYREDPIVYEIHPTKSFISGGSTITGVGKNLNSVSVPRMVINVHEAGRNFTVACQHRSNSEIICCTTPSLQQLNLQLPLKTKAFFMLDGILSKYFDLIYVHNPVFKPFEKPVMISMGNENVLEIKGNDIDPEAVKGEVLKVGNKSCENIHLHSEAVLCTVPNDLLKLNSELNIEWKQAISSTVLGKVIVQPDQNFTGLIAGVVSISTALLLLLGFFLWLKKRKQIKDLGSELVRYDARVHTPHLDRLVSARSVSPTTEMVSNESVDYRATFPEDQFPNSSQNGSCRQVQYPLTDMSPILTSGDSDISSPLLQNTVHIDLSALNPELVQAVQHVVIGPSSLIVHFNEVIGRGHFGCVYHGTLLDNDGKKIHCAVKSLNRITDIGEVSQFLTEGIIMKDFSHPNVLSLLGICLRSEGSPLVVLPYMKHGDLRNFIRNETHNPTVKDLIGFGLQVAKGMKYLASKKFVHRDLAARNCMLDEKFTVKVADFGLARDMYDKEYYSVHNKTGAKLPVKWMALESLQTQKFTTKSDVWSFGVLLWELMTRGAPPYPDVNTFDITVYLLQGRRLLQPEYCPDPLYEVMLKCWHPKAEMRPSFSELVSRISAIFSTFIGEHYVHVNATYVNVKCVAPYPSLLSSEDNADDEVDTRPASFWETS
# [2] = biological target: T1, Hepatocyte growth factor receptor; experiment: Inhibition of TPR-met autophosphorylation expressed in HEK293T cells after 150 mins by ELISA; format: cell-based; details: hek-293t
# Method in brief: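 293T clone stably expressing activated TPR-Met under a CMV promoter, exposed to compound dilutions for 150 min. Autophosphorylation measured in lysates by ELISA with anti-phosphotyrosine (4G10), HRP reporter antibody and chemiluminescent read-out. IC50 from 4-parameter fit of triplicate means.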
# Target sequence in this assay (P08581 25-1390 limits assumed): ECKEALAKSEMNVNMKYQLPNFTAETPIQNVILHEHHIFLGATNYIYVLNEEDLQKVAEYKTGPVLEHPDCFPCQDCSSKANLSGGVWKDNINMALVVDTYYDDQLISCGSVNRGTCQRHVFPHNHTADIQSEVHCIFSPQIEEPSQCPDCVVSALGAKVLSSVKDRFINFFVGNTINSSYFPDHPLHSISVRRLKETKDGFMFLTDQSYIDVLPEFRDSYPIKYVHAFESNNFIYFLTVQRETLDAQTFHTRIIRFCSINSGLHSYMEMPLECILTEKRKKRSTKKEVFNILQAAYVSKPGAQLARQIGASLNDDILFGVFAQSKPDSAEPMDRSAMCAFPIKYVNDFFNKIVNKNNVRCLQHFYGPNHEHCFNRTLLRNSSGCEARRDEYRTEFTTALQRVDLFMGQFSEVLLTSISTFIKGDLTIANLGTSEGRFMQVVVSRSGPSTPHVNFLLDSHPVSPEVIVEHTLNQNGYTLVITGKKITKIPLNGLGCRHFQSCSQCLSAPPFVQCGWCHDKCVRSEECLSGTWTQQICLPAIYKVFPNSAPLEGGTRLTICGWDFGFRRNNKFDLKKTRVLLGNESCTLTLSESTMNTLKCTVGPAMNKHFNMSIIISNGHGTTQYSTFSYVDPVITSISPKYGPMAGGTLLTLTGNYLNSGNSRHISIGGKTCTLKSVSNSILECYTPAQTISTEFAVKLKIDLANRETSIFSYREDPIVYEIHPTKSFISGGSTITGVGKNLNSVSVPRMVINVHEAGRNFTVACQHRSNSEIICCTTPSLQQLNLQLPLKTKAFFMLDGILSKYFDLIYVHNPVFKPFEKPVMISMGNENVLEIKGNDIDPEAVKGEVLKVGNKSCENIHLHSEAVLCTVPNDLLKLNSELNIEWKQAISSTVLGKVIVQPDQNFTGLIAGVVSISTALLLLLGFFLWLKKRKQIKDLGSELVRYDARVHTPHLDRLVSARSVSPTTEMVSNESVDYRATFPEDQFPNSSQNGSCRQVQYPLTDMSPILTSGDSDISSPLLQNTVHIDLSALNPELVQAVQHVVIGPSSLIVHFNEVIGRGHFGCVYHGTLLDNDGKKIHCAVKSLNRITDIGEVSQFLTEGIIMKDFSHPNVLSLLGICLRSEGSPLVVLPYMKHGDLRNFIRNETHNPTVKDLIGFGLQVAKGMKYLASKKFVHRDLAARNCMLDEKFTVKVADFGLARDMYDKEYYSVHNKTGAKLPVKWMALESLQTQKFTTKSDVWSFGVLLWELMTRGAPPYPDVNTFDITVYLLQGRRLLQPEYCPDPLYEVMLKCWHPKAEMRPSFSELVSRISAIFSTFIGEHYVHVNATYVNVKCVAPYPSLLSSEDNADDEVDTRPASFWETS
# [3] = biological target: T2, Vascular endothelial growth factor receptor 2 (Homo sapiens, UniProt P35968); experiment: Inhibition of GST-fused recombinant VEGFR2 expressed in baculovirus infected Sf9 cells after 30 mins by DELFIA assay
# T2 sequence (P35968 whole entry, the tested form may be a part): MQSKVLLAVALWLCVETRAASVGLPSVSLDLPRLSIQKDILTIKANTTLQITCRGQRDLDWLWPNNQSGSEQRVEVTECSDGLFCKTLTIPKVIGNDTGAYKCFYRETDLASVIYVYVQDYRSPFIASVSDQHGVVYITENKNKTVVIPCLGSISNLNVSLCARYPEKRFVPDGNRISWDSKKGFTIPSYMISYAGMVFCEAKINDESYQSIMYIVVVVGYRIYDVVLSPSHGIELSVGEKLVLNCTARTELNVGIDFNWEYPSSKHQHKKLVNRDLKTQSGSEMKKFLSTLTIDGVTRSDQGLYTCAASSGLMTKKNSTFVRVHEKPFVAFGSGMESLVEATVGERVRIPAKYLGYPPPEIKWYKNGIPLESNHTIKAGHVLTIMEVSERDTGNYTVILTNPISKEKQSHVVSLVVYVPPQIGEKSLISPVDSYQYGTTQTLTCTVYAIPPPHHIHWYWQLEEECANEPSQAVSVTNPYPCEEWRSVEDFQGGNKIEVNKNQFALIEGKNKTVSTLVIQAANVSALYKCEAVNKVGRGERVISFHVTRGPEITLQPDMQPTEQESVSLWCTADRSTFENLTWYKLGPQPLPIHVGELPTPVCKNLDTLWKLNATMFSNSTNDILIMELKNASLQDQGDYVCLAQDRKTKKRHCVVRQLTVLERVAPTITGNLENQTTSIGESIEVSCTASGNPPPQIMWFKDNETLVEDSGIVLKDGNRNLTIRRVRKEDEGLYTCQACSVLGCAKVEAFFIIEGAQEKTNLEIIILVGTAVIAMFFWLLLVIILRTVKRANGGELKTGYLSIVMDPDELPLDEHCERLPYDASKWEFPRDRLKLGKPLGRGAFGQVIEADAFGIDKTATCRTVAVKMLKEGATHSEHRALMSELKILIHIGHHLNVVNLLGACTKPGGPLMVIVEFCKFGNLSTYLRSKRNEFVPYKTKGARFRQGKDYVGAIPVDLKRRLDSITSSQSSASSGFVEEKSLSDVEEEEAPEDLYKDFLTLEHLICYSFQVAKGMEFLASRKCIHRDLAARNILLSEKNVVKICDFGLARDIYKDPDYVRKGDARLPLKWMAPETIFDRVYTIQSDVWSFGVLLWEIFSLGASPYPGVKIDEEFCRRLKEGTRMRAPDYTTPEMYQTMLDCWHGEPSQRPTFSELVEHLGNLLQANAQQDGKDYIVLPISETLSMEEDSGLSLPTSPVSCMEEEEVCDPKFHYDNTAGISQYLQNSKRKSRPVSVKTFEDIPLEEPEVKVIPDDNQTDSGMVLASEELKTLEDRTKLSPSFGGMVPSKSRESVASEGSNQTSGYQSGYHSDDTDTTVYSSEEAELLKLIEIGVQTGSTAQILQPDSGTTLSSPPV
# [4] = biological target: Receptor-type tyrosine-protein kinase FLT3 (Homo sapiens) (UniProt P36888); experiment: Inhibition of Flt3 at 100 nM by radiometric protein kinase assay
# Sequence of Receptor-type tyrosine-protein kinase FLT3 (Homo sapiens) (P36888 whole entry): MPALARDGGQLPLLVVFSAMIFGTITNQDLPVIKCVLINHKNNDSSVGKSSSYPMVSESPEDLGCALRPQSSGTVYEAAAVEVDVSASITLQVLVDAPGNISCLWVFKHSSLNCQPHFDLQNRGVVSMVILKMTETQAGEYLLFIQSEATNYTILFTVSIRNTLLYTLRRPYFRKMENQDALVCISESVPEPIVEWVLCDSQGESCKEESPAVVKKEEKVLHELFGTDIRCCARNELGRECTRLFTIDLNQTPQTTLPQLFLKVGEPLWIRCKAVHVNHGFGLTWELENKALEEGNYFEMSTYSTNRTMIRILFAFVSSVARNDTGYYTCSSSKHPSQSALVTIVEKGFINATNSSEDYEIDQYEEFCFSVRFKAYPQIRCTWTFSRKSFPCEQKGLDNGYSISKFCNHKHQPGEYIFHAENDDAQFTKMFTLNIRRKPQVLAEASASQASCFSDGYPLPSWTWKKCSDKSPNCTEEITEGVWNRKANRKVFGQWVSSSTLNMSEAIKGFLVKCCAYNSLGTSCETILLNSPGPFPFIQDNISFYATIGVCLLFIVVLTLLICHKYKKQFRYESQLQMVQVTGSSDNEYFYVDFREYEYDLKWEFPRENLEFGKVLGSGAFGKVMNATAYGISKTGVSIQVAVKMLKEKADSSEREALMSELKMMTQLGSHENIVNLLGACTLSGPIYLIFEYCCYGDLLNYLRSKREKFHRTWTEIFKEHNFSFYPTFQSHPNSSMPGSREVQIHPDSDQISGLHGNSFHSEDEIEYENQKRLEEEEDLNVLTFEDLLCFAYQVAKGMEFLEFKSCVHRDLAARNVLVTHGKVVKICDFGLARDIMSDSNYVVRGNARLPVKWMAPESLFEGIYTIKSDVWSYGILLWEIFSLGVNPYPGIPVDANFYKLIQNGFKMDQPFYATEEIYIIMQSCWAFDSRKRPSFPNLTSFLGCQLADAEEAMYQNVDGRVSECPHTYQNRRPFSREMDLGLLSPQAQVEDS
# Method in brief: (§1)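 Single-concentration kinase selectivity panel run as radiometric protein kinase assays by an outside screening service; percent inhibition reported.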
# DU-145 = experiment: Inhibition of HGF-induced scattering in human DU145 cells; format: functional, cell-based
# [5] = biological target: Cyclin-dependent kinase 2/cyclin E (Homo sapiens) (UniProt P24864+P24941+O96020); experiment: Inhibition of CDK2/Cyclin E at 100 nM by radiometric protein kinase assay; format: protein-complex assay; method in brief: as §1
# [6] = biological target: Epidermal growth factor receptor (Homo sapiens) (UniProt P00533); experiment: Inhibition of EGFR at 100 nM by radiometric protein kinase assay; method in brief: as §1
# [7] = biological target: Vascular endothelial growth factor receptor 3 (Homo sapiens) (UniProt P35916); experiment: Inhibition of VEGFR3 at 100 nM by radiometric protein kinase assay; method in brief: as §1
# A549 [8] = experiment: Antitumor activity against human A549 cells xenografted model assessed as tumor growth inhibition at 40 mg/kg, po qd after 14 days; format: functional; details: A549, 336 h, read-out: TGI
# [9] = biological target: T2, Vascular endothelial growth factor receptor 2; experiment: Inhibition of VEGFR2 assessed as inhibition of ERK phosphorylation
# Method in brief: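 Cellular assay: ERK phosphorylation was measured after VEGF stimulation.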
# HUVEC [10] = experiment: Antiproliferative activity against HUVEC cells assessed as inhibition of […] proliferation; format: functional, cell-based; details: Homo sapiens
# [11] = Tmax in rat at 4.28 to 4.98 mg/kg, po; format: ADME, organism-based; set-up: dose 4.28-4.98 mg/kg, route oral; details: in vivo
# Method in brief: (§2)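 Rat pharmacokinetics with intravenous dosing at 2.17–2.86 mg/kg and oral dosing at 4.28–4.98 mg/kg. Oral Cmax and AUC normalised per mg/kg.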
# [12] = Clearance in rat at 2.17 to 2.86 mg/kg, iv and 4.28 to 4.98 mg/kg, po; format: ADME, organism-based; details: in vivo; method in brief: as §2
# [13] = biological target: Platelet-derived growth factor receptor alpha (Homo sapiens) (UniProt P16234); experiment: Inhibition of PDGFRalpha at 100 nM by radiometric protein kinase assay; method in brief: as §1
# [14] = biological target: Angiopoietin-1 receptor (Homo sapiens) (UniProt Q02763); experiment: Inhibition of […] at 100 nM by radiometric protein kinase assay; method in brief: as §1
# [15] = Half life in rat at 2.17 to 2.86 mg/kg, iv; format: ADME, organism-based; set-up: dose 2.17-2.86 mg/kg, route intravenous; details: in vivo; method in brief: as §2
# Rattus norvegicus = experiment: Cmax in rat at 4.28 to 4.98 mg/kg, po; format: ADME, organism-based; set-up: dose 4.28-4.98 mg/kg, route oral; details: in vivo; method in brief: as §2
# [16] = biological target: Proto-oncogene tyrosine-protein kinase Src (Homo sapiens) (UniProt P12931); experiment: Inhibition of c-SRC at 100 nM by radiometric protein kinase assay; method in brief: as §1
# [17] = biological target: Inhibitor of nuclear factor kappa-B kinase subunit beta (Homo sapiens) (UniProt O14920); experiment: Inhibition of IKK-beta at 100 nM by radiometric protein kinase assay; method in brief: as §1
# [18] = biological target: Mast/stem cell growth factor receptor Kit (Homo sapiens) (UniProt P10721); experiment: Inhibition of c-Kit at 100 nM by radiometric protein kinase assay; method in brief: as §1
# [19] = Oral bioavailability in rat at 4.28 to 4.98 mg/kg; format: ADME, organism-based; details: in vivo; method in brief: as §2
# MKN-45 = experiment: Antitumor activity against human MKN45 cells xenografted model assessed as tumor growth inhibition at 40 mg/kg, po qd after 12 days; format: functional; details: MKN-45, 288 h, read-out: TGI
# A549 [20] = experiment: Inhibition of HGF-induced cell migration in human A549 cells by wound healing assay; format: functional, cell-based
# [21] = biological target: Ephrin type-B receptor 4 (Homo sapiens) (UniProt P54760); experiment: Inhibition of EphB4 at 100 nM by radiometric protein kinase assay; method in brief: as §1
# HUVEC [22] = experiment: Antiangiogenic activity in HUVEC cells assessed as inhibition of VEGF-induced tubule growth at 100 nM; format: functional, cell-based; details: Homo sapiens
# [23] = biological target: Aurora kinase A (Homo sapiens) (UniProt O14965); experiment: Inhibition of Aurora A at 100 nM by radiometric protein kinase assay; method in brief: as §1
# [24] = Antitumor activity against human U87MG cells xenografted model assessed as tumor growth inhibition at 40 mg/kg, po qd after 10 days; format: functional, U-87MG ATCC; details: U-87 MG, 240 h, read-out: TGI
# [25] = biological target: Glycogen synthase kinase-3 beta (Homo sapiens) (UniProt P49841); experiment: Inhibition of GSK3-beta at 100 nM by radiometric protein kinase assay; method in brief: as §1
# HUVEC [26] = experiment: Antiangiogenic activity in HUVEC cells assessed as inhibition of VEGF-induced tubule growth; format: functional, cell-based; details: Homo sapiens
# [27] = biological target: RAC-alpha serine/threonine-protein kinase (Homo sapiens) (UniProt P31749); experiment: Inhibition of PKBalpha at 100 nM by radiometric protein kinase assay; method in brief: as §1
# [28] = biological target: Vascular endothelial growth factor receptor 1 (Homo sapiens) (UniProt P17948); experiment: Inhibition of VEGFR1 at 100 nM by radiometric protein kinase assay; method in brief: as §1
# [29] = Volume of distribution at steady state in rat at 2.17 to 2.86 mg/kg, iv and 4.28 to 4.98 mg/kg, po; format: ADME, organism-based; details: in vivo, read-out: Vdss; method in brief: as §2
smiles,measurement,setting,value
CN(C)CCn1cnc(C(=O)c2cc3nccc(Oc4ccc(NC(=O)CC(=O)Nc5ccccc5)cc4F)c3s2)c1,IC50,[1],20 nM
same,IC50,[2],190 nM
CN(C)[C@@H]1CCN(C(=O)c2cc3nccc(Oc4ccc(NC(=O)CC(=O)Nc5ccccc5)cc4F)c3s2)C1,IC50,[2],560 nM
CCn1cnc(-c2cc3nccc(Oc4ccc(NC(=O)C5(C(=O)Nc6ccccc6F)CC5)cc4F)c3s2)c1,IC50,[1],38 nM
same,IC50,[2],120 nM
CCn1cnc(-c2cc3nccc(Oc4ccc(NC(=O)CC(=O)NC5CCCCC5)cc4F)c3s2)c1,IC50,[1],52 nM
same,IC50,[3],10 nM
same,IC50,[2],590 nM
O=C(CC(=O)Nc1ccc(Oc2ccnc3cc(C(=O)N4CCCC4)sc23)c(F)c1)Nc1ccccc1,IC50,[2],2000 nM
CCn1cnc(-c2cc3nccc(Oc4ccc(NC(=O)CC(=O)Nc5ccccc5OC)cc4F)c3s2)c1,IC50,[2],44 nM
CCn1cnc(-c2cc3nccc(Oc4ccc(NC(=O)CC(=O)Nc5ccccc5O)cc4F)c3s2)c1,IC50,[1],26 nM
same,IC50,[2],600 nM
Cn1cnc(C(=O)c2cc3nccc(Oc4ccc(NC(=O)CC(=O)Nc5ccccc5)cc4F)c3s2)c1,IC50,[1],25 nM
same,IC50,[2],340 nM
Cn1ccnc1C(=O)c1cc2nccc(Oc3ccc(NC(=O)CC(=O)Nc4ccccc4)cc3F)c2s1,IC50,[1],36 nM
same,IC50,[2],40 nM
CCn1cnc(-c2cc3nccc(Oc4ccc(NC(=O)CC(=O)Nc5cccc(F)c5)cc4F)c3s2)c1,IC50,[1],52 nM
same,IC50,[3],10 nM
same,IC50,[2],870 nM
CCn1cnc(-c2cc3nccc(Oc4ccc(NC(=O)CC(=O)Nc5ccc(F)cc5)cc4F)c3s2)c1,IC50,[1],24 nM
CCn1cnc(-c2cc3nccc(Oc4ccc(NC(=O)CC(=O)Nc5ccccc5F)cc4F)c3s2)c1,IC50,[1],32 nM
same,IC50,[2],35 nM
CCn1cnc(-c2cc3nccc(Oc4ccc(NC(=O)C5(C(=O)Nc6ccccc6)CC5)cc4F)c3s2)c1,inhibition,[4],100%
same,IC50,DU-145,40 nM
same,inhibition,[5],< 5%
same,inhibition,[6],< 5%
same,inhibition,[7],97%
same,inhibition in vivo at 40 mg/kg,A549 [8],54%
same,IC50,[9],1 nM
same,IC50,[1],24 nM
same,IC50,HUVEC [10],0.3 nM
same,Tmax,[11],2 h
same,clearance,[12],16.5 mL/min/kg
same,inhibition,[13],99%
same,inhibition,[14],100%
same,half-life,[15],3.1 h
same,Cmax normalised,Rattus norvegicus,0.1 µM/mg/kg
same,inhibition,[16],93%
same,inhibition,[17],< 5%
same,inhibition,[18],99%
same,bioavailability,[19],33%
same,inhibition in vivo at 40 mg/kg,MKN-45,101%
same,IC50,A549 [20],220 nM
same,inhibition,[21],95%
same,Activity,HUVEC [22],Active
same,inhibition,[23],96%
same,inhibition in vivo at 40 mg/kg,[24],70%
same,inhibition,[25],< 5%
same,IC50,HUVEC [26],< 3 nM
same,inhibition,[27],< 5%
same,inhibition,[28],98%
same,IC50,[2],4 nM
same,Vd,[29],2.2 L/kg
CCn1cnc(-c2cc3nccc(Oc4ccc(NC(=O)CC(=O)N(C)c5ccccc5)cc4F)c3s2)c1,IC50,[1],33 nM
same,Tmax,[11],0.5 h
same,clearance,[12],8.67 mL/min/kg
same,half-life,[15],0.91 h
same,Cmax normalised,Rattus norvegicus,0.29 µM/mg/kg
same,bioavailability,[19],60%
same,IC50,[2],31 nM
same,Vd,[29],0.33 L/kg
CCn1cnc(-c2cc3nccc(Oc4ccc(NC(=O)CC(=O)Nc5ccccc5C(F)(F)F)cc4F)c3s2)c1,IC50,[1],91 nM
same,IC50,[2],150 nM
O=C(O)Cn1cnc(C(=O)c2cc3nccc(Oc4ccc(NC(=O)CC(=O)Nc5ccccc5)cc4F)c3s2)c1,IC50,[1],36 nM
same,IC50,[2],> 5000 nM
CCn1cnc(C(=O)c2cc3nccc(Oc4ccc(NC(=O)CC(=O)Nc5ccccc5)cc4F)c3s2)c1,IC50,[1],19 nM
same,Tmax,[11],5.7 h
same,clearance,[12],5.5 mL/min/kg
same,half-life,[15],2.6 h
same,Cmax normalised,Rattus norvegicus,0.18 µM/mg/kg
same,bioavailability,[19],12%
same,IC50,[2],180 nM
same,Vd,[29],0.82 L/kg
